The subject of one assay is Candida albicans. The assay is described as follows: Antifungal activity against Candida albicans isolate after 72 hrs by serial dilution technique. The class given is functional. The procedure, abridged:
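Candida albicans clinical isolate kept on Sabouraud agar at +4 °C, subcultured monthly. Compounds dissolved at 10 mg/mL in DMSO, diluted in medium to 1000 μg/mL, tested at final […] by serial microdilution in 96-well plates. Inoculum adjusted with saline to ~1.0×10^5 per well. Incubated 72 h at 28 °C. MIC recorded.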

Assay [1] concerns Micrococcus luteus. The assay is described as follows: Antibacterial activity against Micrococcus luteus isolate after 48 hrs by serial dilution technique. It counts as functional. The procedure, abridged: (§1)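 Broth microdilution MIC in 96-well plates. Compounds dissolved at 10 mg/mL in DMSO, diluted in nutrient medium to 1000 μg/mL, tested at final […] in serial dilution. Bacteria grown overnight at 37 °C in TSB (~10^9 cells/mL), adjusted with sterile saline to ~1.0×10^5 per well. Plates incubated 48 h at 37 °C.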

A further assay has as its system Pseudomonas tolaasii. The assay is described as follows: Antibacterial activity against Pseudomonas tolaasii after 48 hrs by serial dilution technique. It counts as functional. The procedure, abridged: as §1
In another assay the test system is Staphylococcus aureus. The assay is described as follows: Antibacterial activity against Staphylococcus aureus ATCC 6538 after 48 hrs by serial dilution technique. The conditions noted are these: ATCC 6538, 48 h. The class given is functional. The method, boiled down:
as §1

Assay [2] relates to Agrobacterium tumefaciens. The assay is described as follows: Antibacterial activity against Agrobacterium tumefaciens A281 after 48 hrs by serial dilution technique. The following applies: A281, 48 h. The class given is functional. The method, boiled down: as §1
For another assay, the system named is Escherichia coli. The assay is described as follows: Antibacterial activity against Escherichia coli ATCC 35218 after 48 hrs by serial dilution technique. The conditions noted are these: ATCC 35218, 48 h. The class given is functional. The method, boiled down:
as §1

Assay [3] relates to Micrococcus luteus. The assay is described as follows: Antibacterial activity against Sarcina lutea ATCC 9341 after 48 hrs by serial dilution technique. The class given is functional. The conditions noted are these: ATCC 9341, 48 h. The procedure, abridged: as §1
A further assay has as its system Salmonella enteritidis. The assay is described as follows: Antibacterial activity against Salmonella enteritidis ATCC 13076 after 48 hrs by serial dilution technique. The following applies: Salmonella enterica, ATCC 13076, 48 h. The class given is functional, Salmonella enterica subsp. enterica serovar Enteritidis. The method, boiled down:
as §1

The subject of a further assay is Bacillus cereus. The assay is described as follows: Antibacterial activity against Bacillus cereus isolate after 48 hrs by serial dilution technique. The class given is functional. The procedure, abridged: as §1
For the next assay, the system named is Proteus mirabilis. The assay is described as follows: Antibacterial activity against Proteus mirabilis isolate after 48 hrs by serial dilution technique. The class given is functional. The method, boiled down:
as §1

The next assay concerns Pseudomonas aeruginosa. The assay is described as follows: Antibacterial activity against Pseudomonas aeruginosa isolate after 48 hrs by serial dilution technique. It counts as functional. The method, boiled down: as §1

For seven compounds, MIC results are on record in ChEMBL document CHEMBL1157328, “Linear sesquiterpene lactones from Anthemis auriculata and their antibacterial activity” (2006).

By MIC is commonly meant the lowest concentration that inhibits growth of the organism. Read a high MIC as a less susceptible organism.

Each structure is given as a SMILES string. Values after ≈ are worked out from the molar mass of the structure shown.

For the compound `C=C1C(=O)OCC1C/C=C(\C)CC(=O)C=C(C)C` (stereo not drawn) [ANTHECOTULIDE], the MIC came to 101 µM (≈ 25.1 µg/mL) against Candida albicans; 101 µM (≈ 25.1 µg/mL) in the assay with Micrococcus luteus [1]; 202 µM (≈ 50.2 µg/mL) against Pseudomonas tolaasii; 101 µM (≈ 25.1 µg/mL) against Staphylococcus aureus; 101 µM (≈ 25.1 µg/mL) in assay [2]; 101 µM (≈ 25.1 µg/mL) against Escherichia coli. The minimum inhibitory concentration (MIC) in the assay on Micrococcus luteus [3] was found to be 51 µM (≈ 12.7 µg/mL); against Salmonella enteritidis it was 202 µM (≈ 50.2 µg/mL); with Bacillus cereus, 51 µM (≈ 12.7 µg/mL); against Proteus mirabilis, 202 µM (≈ 50.2 µg/mL); in the assay on Pseudomonas aeruginosa, 202 µM (≈ 50.2 µg/mL).
`CN[C@@H]1[C@H](O[C@H]2[C@H](O[C@H]3[C@H](O)[C@@H](O)[C@H](N=C(N)N)[C@@H](O)[C@@H]3N=C(N)N)O[C@@H](C)[C@]2(O)C=O)O[C@@H](CO)[C@H](O)[C@H]1O` [STREPTOMYCIN]: the MIC was determined as 34.3 µM (≈ 19.9 µg/mL) against Micrococcus luteus [1]; 137 µM (≈ 79.8 µg/mL) with Pseudomonas tolaasii; 34.3 µM (≈ 19.9 µg/mL) against Staphylococcus aureus; 68.6 µM (≈ 39.9 µg/mL) in [2]; 68.6 µM (≈ 39.9 µg/mL) in the assay on Escherichia coli; 34.3 µM (≈ 19.9 µg/mL) in the assay with Micrococcus luteus [3]. For the same compound, the results for the minimal inhibitory concentration (MIC) in the assay with Salmonella enteritidis, against Bacillus cereus and against Proteus mirabilis were 137 µM (≈ 79.8 µg/mL), 34.3 µM (≈ 19.9 µg/mL) and 137 µM (≈ 79.8 µg/mL), respectively.
Consider `c1ccc(-c2ccc(C(c3ccccc3)n3ccnc3)cc2)cc1` (stereo not drawn) [BIFONAZOLE], for which, in the assay with Candida albicans, the minimal inhibitory concentration (MIC) is 644 µM (≈ 200 µg/mL).
On to `C=C1C(=O)OC[C@H]1[C@@H](O)/C=C(\C)CC(=O)C=C(C)C`, for which the MIC against Candida albicans came to 189 µM (≈ 50 µg/mL); against Micrococcus luteus [1], 94.7 µM (≈ 25 µg/mL); against Pseudomonas tolaasii, 189 µM (≈ 50 µg/mL); against Staphylococcus aureus, 47 µM (≈ 12.4 µg/mL); in [2], 94.7 µM (≈ 25 µg/mL); against Escherichia coli, 189 µM (≈ 50 µg/mL). Moreover, the minimum inhibitory concentration (MIC) worked out at 47 µM (≈ 12.4 µg/mL) against Micrococcus luteus [3]; 189 µM (≈ 50 µg/mL) against Salmonella enteritidis; 94.7 µM (≈ 25 µg/mL) in the assay with Bacillus cereus; 189 µM (≈ 50 µg/mL) against Proteus mirabilis; 189 µM (≈ 50 µg/mL) in the assay on Pseudomonas aeruginosa.
Consider `C=C1CC[C@]2(C)CC[C@]3(C)[C@H](CC[C@@H]4[C@@]5(C)CC[C@H](O)C(C)(C)[C@@H]5CC[C@]43C)[C@@H]2[C@@H]1C`, for which the MIC in the assay on Candida albicans came to 117 µM (≈ 50.1 µg/mL); in the assay on Micrococcus luteus [1], 58.7 µM (≈ 25 µg/mL); in the assay with Pseudomonas tolaasii it was 117 µM (≈ 50.1 µg/mL); in the assay on Staphylococcus aureus it was 29.3 µM (≈ 12.5 µg/mL); in assay [2], 29.3 µM (≈ 12.5 µg/mL); against Escherichia coli it was 117 µM (≈ 50.1 µg/mL). Further, the MIC against Micrococcus luteus [3] was found to be 14.7 µM (≈ 6.27 µg/mL); in the assay on Salmonella enteritidis, 117 µM (≈ 50.1 µg/mL); in the assay with Bacillus cereus, 58.7 µM (≈ 25 µg/mL); in the assay on Proteus mirabilis, 117 µM (≈ 50.1 µg/mL); with Pseudomonas aeruginosa, 117 µM (≈ 50.1 µg/mL).
`C=C1C(=O)OC[C@H]1[C@H](/C=C(\C)CC(=O)C=C(C)C)OC(C)=O`: the minimal inhibitory concentration (MIC) turned out to be 81.7 µM (≈ 25 µg/mL) with Candida albicans; 81.7 µM (≈ 25 µg/mL) against Micrococcus luteus [1]; 163 µM (≈ 50.1 µg/mL) against Pseudomonas tolaasii; 81.7 µM (≈ 25 µg/mL) against Staphylococcus aureus; 81.7 µM (≈ 25 µg/mL) in [2]; 81.7 µM (≈ 25 µg/mL) in the assay with Escherichia coli. The MIC with Micrococcus luteus [3] turned out to be 40.8 µM (≈ 12.5 µg/mL); against Salmonella enteritidis, 163 µM (≈ 50.1 µg/mL); in the assay on Bacillus cereus it was 81.7 µM (≈ 25 µg/mL); in the assay with Proteus mirabilis it was 163 µM (≈ 50.1 µg/mL); with Pseudomonas aeruginosa, 163 µM (≈ 50.1 µg/mL).
For `COC(=O)c1ccc(O)c(OC)c1` [METHYL VANILLATE], the minimum inhibitory concentration (MIC) was determined as 275 µM (≈ 50 µg/mL) against Candida albicans; 137 µM (≈ 25 µg/mL) against Micrococcus luteus [1]; 275 µM (≈ 50 µg/mL) with Pseudomonas tolaasii; 137 µM (≈ 25 µg/mL) with Staphylococcus aureus; 275 µM (≈ 50 µg/mL) in assay [2]; 275 µM (≈ 50 µg/mL) against Escherichia coli. For the same compound, the minimal inhibitory concentration (MIC) worked out at 137 µM (≈ 25 µg/mL) with Micrococcus luteus [3], 275 µM (≈ 50 µg/mL) against Salmonella enteritidis and 137 µM (≈ 25 µg/mL) against Bacillus cereus.
